The values below come from ChEMBL document CHEMBL1140495, “Neutral 5-substituted 4-anilinoquinazolines as potent, orally active inhibitors of erbB2 receptor tyrosine kinase” (Bioorg Med Chem Lett, 2007).

SMILES strings stand for the structures. The source made the active and inactive calls. The calls are words filed in the database; no cut-off is given here.

The target of data set [1] is T1, Receptor tyrosine-protein kinase erbB-2 (Homo sapiens, UniProt P04626). The data set is described as follows: Inhibition of ErbB2 kinase.
T1 sequence (P04626 whole entry): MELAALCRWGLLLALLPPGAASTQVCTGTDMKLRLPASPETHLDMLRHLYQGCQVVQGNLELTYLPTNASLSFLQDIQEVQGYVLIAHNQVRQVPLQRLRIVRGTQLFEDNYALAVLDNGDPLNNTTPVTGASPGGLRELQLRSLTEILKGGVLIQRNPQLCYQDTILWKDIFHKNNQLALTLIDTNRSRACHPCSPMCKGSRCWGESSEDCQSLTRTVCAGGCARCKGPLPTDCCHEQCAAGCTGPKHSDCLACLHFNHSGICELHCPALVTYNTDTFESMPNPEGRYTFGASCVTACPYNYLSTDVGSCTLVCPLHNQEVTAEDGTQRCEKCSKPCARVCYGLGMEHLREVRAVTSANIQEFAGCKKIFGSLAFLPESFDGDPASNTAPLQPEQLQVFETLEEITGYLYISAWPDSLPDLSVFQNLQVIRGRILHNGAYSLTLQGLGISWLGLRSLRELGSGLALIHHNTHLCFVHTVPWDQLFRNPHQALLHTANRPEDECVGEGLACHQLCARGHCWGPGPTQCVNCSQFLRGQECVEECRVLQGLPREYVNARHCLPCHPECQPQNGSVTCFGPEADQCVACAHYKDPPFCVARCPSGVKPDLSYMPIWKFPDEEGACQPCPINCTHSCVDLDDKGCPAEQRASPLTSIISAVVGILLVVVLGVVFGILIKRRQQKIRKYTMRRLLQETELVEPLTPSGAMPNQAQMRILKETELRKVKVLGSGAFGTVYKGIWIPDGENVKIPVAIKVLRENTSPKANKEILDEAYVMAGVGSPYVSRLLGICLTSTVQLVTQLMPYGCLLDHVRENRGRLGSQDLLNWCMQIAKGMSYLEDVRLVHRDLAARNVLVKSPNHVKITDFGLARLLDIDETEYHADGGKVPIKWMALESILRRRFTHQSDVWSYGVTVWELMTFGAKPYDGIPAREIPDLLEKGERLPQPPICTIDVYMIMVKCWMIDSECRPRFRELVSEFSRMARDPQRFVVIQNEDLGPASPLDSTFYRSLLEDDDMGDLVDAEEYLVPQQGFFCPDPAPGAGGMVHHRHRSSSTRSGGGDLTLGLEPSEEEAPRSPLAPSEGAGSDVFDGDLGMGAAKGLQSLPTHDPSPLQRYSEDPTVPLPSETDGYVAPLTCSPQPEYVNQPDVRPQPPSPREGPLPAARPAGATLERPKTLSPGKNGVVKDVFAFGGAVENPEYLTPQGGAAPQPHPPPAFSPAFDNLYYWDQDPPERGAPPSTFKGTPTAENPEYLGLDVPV
Data set [2] concerns the target T1, Receptor tyrosine-protein kinase erbB-2. In words: Inhibition of Erb2 autophosphorylation by cellular clone 24 assay. The class given is functional.
Data set [3] is described as follows: Lipophilicity, log D of the compound. The settings on record: octanol/water. The data set is classed as physicochemical.
Data set [4] has as its target Epidermal growth factor receptor (Homo sapiens, UniProt P00533).
Data set [5] concerns KB. The data set is described as follows: Effect on growth of human KB cells.
Data set [6] concerns KB. The data set is described as follows: Antiproliferative activity against human KB cells.
Data set [7] is described as follows: Antiproliferative activity against BT474C cells. The class given is functional, cell-based. The settings on record: Homo sapiens.
A further data set has as its system Rattus norvegicus. The data set is described as follows: Inhibition of phospho-EGFR in LoVo cells xenografted rat at 300 mg/kg, po qd.
The subject of data set [8] is Mus musculus. In words: Bioavailability in Alderley Park mouse at 2 mg/kg, iv and 5 mg/kg, po. The class given is ADME, organism-based. As to conditions: in vivo. Summed up: (§1)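 Pharmacokinetics after intravenous dosing at 2 mg/kg and oral dosing at 5 mg/kg in immunocompetent female Alderley Park mice and in female Alderley Park rats. Male Alderley Park beagles received 50 mg iv and 250 mg p.o.; dog figures are means. AUC is AUC0-24 taken from the oral dose.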

Data set [9] concerns the target Vascular endothelial growth factor receptor 2 (Homo sapiens, UniProt P35968). In words: Inhibition of Kdr.
The subject of data set [10] is LoVo. In words: Growth inhibition of LoVo cells xenografted in mouse at 50 mg/kg, po bid. The data set is classed as functional, organism-based. The arrangement: dose 50 mg/kg. As to conditions: Homo sapiens. Summed up:
(§2)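 LoVo xenografts in mice were dosed orally at 50 mg/kg b.i.d. Tumour growth and tumour phospho-EGFR were assessed.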

Data set [11] in a line: AUC in mouse at 50 mg/kg, po in presence of 1-aminobenzotriazole. The data set is classed as ADME, organism-based. The arrangement: dose 50 mg/kg, route oral. The settings on record: plasma.
Data set [12] is described as follows: Plasma concentration in mouse at 50 mg/kg, po in presence of 1-aminobenzotriazole after 2 hrs. The class given is ADME, organism-based. Details: dose 50 mg/kg, route oral.
Data set [13] deals with Mus musculus. In words: Inhibition of phospho-EGFR in LoVo cells xenografted mouse at 50 mg/kg, po bid. The class given is functional, organism-based. The arrangement: dose 50 mg/kg. Summed up:
as §2

Data set [14] deals with BT474C. The data set is described as follows: Antitumor activity against human BT474C cells xenografted mouse at 50 mg/kg, po qd for 21 days. The class given is functional, organism-based. Details: dose 50 mg/kg.
Data set [15] has as its system LoVo. The data set is described as follows: Growth inhibition of LoVo cells xenografted in rat at 300 mg/kg, po qd. The settings on record: Homo sapiens.
The subject of another data set is Phospholipidosis. In words: In vivo phospholipidosis in rat after 14 days at 600 mg/kg dose q.d. The arrangement: dose 600 mg/kg. The class given is ADME, organism-based. As to conditions: 336 h. Summed up: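 Rat toxicology study lasting 14 days with once-daily dosing at up to 600 mg/kg, examined for phospholipidosis.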
The test system of data set [16] is Mus musculus. In words: AUC in mouse at 50 mg/kg, po. The data set is classed as ADME, organism-based, Plasma. The arrangement: dose 50 mg/kg, route oral. The settings on record: in vivo. The method in brief:
(§3)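 Female mice were given a single oral dose of 50 mg/kg without ABT. Total plasma concentration was measured at 2, 4, 6, 16 and 24 h, and AUC was derived.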

Data set [17] concerns Mus musculus. The data set is described as follows: AUC (0 to 24 hrs) in Alderley Park mouse at 5 mg/kg, po. The class given is ADME, organism-based, Plasma. The arrangement: time < 24 hr, dose 5 mg/kg, route oral. The settings on record: in vivo. Summed up: as §1
In data set [18] the test system is Mus musculus. In words: Inhibition of erbB2 phosphorylation in human BT474C cells xenografted mouse at 50 mg/kg, po bid for 21 days. The data set is classed as functional. The settings on record: 504 h.
A short description of data set [19]: Bioavailability in Alderley Park rat at 2 mg/kg, iv and 5 mg/kg, po. The data set is classed as ADME, organism-based. The settings on record: in vivo. Summed up: as §1
For data set [20], the system named is Canis familiaris. The data set is described as follows: Bioavailability in Alderley Park Beagle dog at 50 mg/kg, iv and […], po. The class given is ADME, organism-based, Canis lupus familiaris. The settings on record: in vivo. Summed up: as §1
Data set [21] has as its system Canis familiaris. The data set is described as follows: AUC (0 to 24 hrs) in Alderley Park Beagle dog at […], po. The data set is classed as ADME, organism-based, Canis lupus familiaris, Plasma. The arrangement: time < 24 hr, route oral. As to conditions: in vivo. Summed up:
as §1

Data set [22] can be described thus: Clearance in Alderley Park rat at 2 mg/kg, iv and 5 mg/kg, po. The class given is ADME, organism-based. As to conditions: in vivo. Summed up:
as §1

The nature of data set [23]: AUC (0 to 24 hrs) in Alderley Park rat at 5 mg/kg, po. The class given is ADME, organism-based. Details: time < 24 hr, dose 5 mg/kg, route oral. As to conditions: plasma. Summed up:
as §1

Data set [24] in a line: Volume of distribution at steady state in Alderley Park Beagle dog at 50 mg/kg, iv and […], po. The data set is classed as ADME, organism-based, Canis lupus familiaris. As to conditions: in vivo, read-out: Vdss. The method in brief:
as §1

The nature of data set [25]: Plasma concentration in mouse at 50 mg/kg, po after 2 hrs. The class given is ADME, organism-based. Details: dose 50 mg/kg, route oral. The method in brief:
as §3

Data set [26] is described as follows: Plasma concentration in mouse at 50 mg/kg, po in presence of 1-aminobenzotriazole after 6 hrs. The class given is ADME, organism-based. Details: dose 50 mg/kg, route oral.
The target of data set [27] is Proto-oncogene tyrosine-protein kinase Src (Homo sapiens, UniProt P12931). In words: Inhibition of Src.
Proto-oncogene tyrosine-protein kinase Src, sequence (P12931 2-536 limits assumed): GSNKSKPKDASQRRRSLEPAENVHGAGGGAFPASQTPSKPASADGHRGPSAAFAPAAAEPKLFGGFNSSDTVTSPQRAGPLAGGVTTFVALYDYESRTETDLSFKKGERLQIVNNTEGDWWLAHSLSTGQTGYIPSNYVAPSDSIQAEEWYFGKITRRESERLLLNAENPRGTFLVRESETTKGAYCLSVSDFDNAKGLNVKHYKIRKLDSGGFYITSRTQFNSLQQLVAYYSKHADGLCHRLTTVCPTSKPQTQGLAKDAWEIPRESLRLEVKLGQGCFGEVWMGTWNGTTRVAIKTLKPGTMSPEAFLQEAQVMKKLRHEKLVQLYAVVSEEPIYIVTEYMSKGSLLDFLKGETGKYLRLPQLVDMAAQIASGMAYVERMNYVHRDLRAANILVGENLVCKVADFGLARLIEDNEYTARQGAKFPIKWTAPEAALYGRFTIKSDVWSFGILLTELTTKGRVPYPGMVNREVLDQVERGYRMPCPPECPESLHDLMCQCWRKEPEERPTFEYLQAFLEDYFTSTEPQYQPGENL
Data set [28] is described as follows: Plasma concentration in mouse at 50 mg/kg, po in presence of 1-aminobenzotriazole after 4 hrs. Details: dose 50 mg/kg, route oral. The class given is ADME, organism-based.
A short description of data set [29]: Volume of distribution at steady state in Alderley Park rat at 2 mg/kg, iv and 5 mg/kg, po. The settings on record: in vivo, read-out: Vdss. The data set is classed as ADME, organism-based. The method in brief: as §1
In data set [30] the test system is BT474C. The data set is described as follows: Antitumor activity against human BT474C cells xenografted mouse at 50 mg/kg, po bid for 21 days. Details: dose 50 mg/kg. The data set is classed as functional, organism-based.
Data set [31] in a line: Volume of distribution at steady state in Alderley Park mouse at 2 mg/kg, iv and 5 mg/kg, po. The data set is classed as ADME, organism-based. The settings on record: in vivo, read-out: Vdss. The method in brief: as §1
Data set [32] is described as follows: Plasma concentration in mouse at 50 mg/kg, po in presence of 1-aminobenzotriazole after 24 hrs. The class given is ADME, organism-based. The arrangement: dose 50 mg/kg, route oral.
The nature of data set [33]: Plasma concentration in mouse at 50 mg/kg, po in presence of 1-aminobenzotriazole after 16 hrs. The class given is ADME, organism-based. The arrangement: dose 50 mg/kg, route oral.
Data set [34] relates to Mus musculus. In words: Inhibition of erbB2 phosphorylation in human BT474C cells xenografted mouse at 50 mg/kg, po.

Epidermal growth factor receptor, sequence (P00533 whole entry): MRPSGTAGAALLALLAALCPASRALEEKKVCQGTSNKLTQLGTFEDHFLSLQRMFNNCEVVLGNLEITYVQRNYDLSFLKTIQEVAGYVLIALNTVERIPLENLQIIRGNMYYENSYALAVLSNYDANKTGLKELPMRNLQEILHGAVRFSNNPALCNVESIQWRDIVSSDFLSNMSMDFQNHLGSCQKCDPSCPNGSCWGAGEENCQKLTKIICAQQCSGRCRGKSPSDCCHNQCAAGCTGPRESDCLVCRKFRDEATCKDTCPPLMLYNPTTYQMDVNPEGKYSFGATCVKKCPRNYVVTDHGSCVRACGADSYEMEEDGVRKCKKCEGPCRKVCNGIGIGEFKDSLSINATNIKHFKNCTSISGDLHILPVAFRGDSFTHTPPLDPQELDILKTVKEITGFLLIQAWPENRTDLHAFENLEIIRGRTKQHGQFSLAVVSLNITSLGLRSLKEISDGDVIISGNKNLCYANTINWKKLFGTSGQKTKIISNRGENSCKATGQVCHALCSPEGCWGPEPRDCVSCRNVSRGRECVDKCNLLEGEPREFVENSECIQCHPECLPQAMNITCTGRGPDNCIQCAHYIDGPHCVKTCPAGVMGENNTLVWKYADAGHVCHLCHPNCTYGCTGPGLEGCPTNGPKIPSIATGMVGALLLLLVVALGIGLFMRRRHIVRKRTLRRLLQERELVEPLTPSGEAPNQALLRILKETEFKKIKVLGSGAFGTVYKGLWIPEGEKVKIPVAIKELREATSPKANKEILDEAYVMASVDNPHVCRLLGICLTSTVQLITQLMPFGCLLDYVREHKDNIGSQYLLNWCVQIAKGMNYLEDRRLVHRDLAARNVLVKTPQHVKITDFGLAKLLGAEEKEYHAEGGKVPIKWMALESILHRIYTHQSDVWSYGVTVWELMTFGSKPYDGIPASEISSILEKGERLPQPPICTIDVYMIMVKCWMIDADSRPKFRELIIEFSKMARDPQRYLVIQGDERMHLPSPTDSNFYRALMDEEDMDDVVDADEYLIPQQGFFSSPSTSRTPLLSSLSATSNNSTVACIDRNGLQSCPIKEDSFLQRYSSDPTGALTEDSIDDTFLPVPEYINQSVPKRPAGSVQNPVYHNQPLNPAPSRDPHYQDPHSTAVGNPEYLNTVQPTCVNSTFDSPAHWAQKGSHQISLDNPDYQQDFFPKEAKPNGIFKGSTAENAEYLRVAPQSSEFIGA
Vascular endothelial growth factor receptor 2, sequence (P35968 whole entry): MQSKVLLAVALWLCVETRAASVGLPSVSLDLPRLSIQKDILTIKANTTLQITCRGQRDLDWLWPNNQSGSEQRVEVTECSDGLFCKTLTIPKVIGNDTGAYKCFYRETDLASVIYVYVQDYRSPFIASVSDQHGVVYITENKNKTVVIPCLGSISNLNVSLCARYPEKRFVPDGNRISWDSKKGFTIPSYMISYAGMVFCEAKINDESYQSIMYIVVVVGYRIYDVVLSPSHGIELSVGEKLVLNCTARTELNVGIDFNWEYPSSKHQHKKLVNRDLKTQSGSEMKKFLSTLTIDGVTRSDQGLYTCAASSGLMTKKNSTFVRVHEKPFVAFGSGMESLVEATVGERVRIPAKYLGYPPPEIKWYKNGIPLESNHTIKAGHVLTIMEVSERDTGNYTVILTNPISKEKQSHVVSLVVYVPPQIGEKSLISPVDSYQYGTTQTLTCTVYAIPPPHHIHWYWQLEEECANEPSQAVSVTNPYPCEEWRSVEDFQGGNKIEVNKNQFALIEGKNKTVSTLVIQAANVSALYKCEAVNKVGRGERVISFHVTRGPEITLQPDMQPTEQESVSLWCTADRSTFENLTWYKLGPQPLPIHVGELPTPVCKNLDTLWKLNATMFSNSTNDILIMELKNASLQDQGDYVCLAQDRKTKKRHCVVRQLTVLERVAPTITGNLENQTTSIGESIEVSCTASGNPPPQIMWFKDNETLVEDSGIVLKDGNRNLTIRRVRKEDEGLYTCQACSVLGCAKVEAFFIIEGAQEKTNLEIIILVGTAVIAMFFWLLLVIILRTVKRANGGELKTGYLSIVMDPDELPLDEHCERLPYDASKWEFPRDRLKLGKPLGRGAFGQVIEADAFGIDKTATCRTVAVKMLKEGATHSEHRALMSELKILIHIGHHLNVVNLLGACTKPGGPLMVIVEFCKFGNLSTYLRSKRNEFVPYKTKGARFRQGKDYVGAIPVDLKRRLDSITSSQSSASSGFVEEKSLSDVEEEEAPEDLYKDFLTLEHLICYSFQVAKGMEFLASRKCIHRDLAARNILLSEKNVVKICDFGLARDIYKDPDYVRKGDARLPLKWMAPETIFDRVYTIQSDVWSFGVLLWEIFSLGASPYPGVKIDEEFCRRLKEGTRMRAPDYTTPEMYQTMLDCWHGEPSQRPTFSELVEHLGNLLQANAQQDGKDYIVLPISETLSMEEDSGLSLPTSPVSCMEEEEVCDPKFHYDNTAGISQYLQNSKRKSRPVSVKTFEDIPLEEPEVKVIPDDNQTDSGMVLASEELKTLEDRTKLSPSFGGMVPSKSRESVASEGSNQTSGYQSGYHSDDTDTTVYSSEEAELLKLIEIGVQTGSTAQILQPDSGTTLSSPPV

`O=C(CO)N1CCC[C@@H]1COc1cccc2ncnc(Nc3ccc(OCc4ccccn4)c(Cl)c3)c12`: the IC50 in data set [1] was < 2 nM; in data set [2], 147 nM; in data set [4] it was 97 nM. Moreover, in [3], the logD stood at 3.
In the same order, the values of `C[C@H](COc1cccc2ncnc(Nc3ccc(OCc4ccccn4)c(Cl)c3)c12)N(C)C(=O)CO` are < 2 nM, 11 nM, 3 nM and 3.
`C[C@@H](COc1cccc2ncnc(Nc3ccc(OCc4ccccn4)c(Cl)c3)c12)N(C)C(=O)CO`: the IC50 was determined as 19 nM in data set [1], 131 nM in data set [2] and 2580 nM in data set [4]. In addition, in [3], the logD came to 3.
As to `C[C@H](CN(C)C(=O)CO)Oc1cccc2ncnc(Nc3ccc(OCc4ccccn4)c(Cl)c3)c12`, the IC50 is 6940 nM with KB [5]; 141 nM in the data set on KB [6]; < 2 nM in data set [1]; 34 nM in data set [7]; 11 nM in data set [2]; 2 nM in data set [4]. Besides, the logD in data set [3] worked out at 3.
Consider `CN(CCOc1cccc2ncnc(Nc3ccc(OCc4ccccn4)c(Cl)c3)c12)C(=O)CO`, for which the outcome in the data set with Rattus norvegicus, in the data set on LoVo [10], in the data set on Mus musculus [13] and in the data set with LoVo [15] was inactive. Also, the values for the F in the data set on Mus musculus [8] and with Canis familiaris [20] were 4% and 51%, respectively. The IC50 is > 1000 nM in [9]; 8140 nM in the data set on KB [5]; 621 nM in the data set on KB [6]; 4 nM in [1]; 130 nM in data set [7]; 43 nM in data set [2]. Besides, the IC50 in [27] was > 1000 nM; in [4] it was 35 nM. In addition, the AUC in data set [11] was 99 µM·h; with Mus musculus [16], 0.89 µM·h; in the data set with Mus musculus [17] it was 0.02 µM·h; in the data set on Canis familiaris [21], 32 µM·h. The concentration at 2 h in data set [12] worked out at 16.5 µM; in [25] it was 0.35 µM. Besides, the result in the data set on BT474C [14] and in the data set on BT474C [30] was Active. The Phospholipidosis result in the data set on Phospholipidosis is “Not Active”. For the same molecule, the inhibition in vivo at 50 mg/kg with Mus musculus [18] and in the data set on Mus musculus [34] was 70% in each case. The bioavailability in data set [19] amounted to 32%. The molecule also came in with a clearance in [22] of 10 mL/min/kg. Also, the logD in data set [3] was determined as 3. The molecule further came in with an AUC(0-t) at 24 h in data set [23] of 5.5 µM·h. Further, the Vd in data set [24] was determined as 1 L/kg; in [29], 0.9 L/kg; in [31], 0.7 L/kg. Besides, in data set [26], the concentration at 6 h is 6.3 µM. Moreover, the concentration at 4 h in data set [28] was 13.8 µM. In [32], the concentration at 24 h is 0.007 µM. The concentration at 16 h in data set [33] came to 0.026 µM.
Take `O=C(CO)N1CCC[C@H]1COc1cccc2ncnc(Nc3ccc(OCc4ccccn4)c(Cl)c3)c12`: the IC50 in data set [1] worked out at 2 nM; in data set [2], 259 nM; in data set [4] it was 327 nM. This molecule also registered a logD in data set [3] of 3.
For `C[C@@H](CN(C)C(=O)CO)Oc1cccc2ncnc(Nc3ccc(OCc4ccccn4)c(Cl)c3)c12` the same measures were 22 nM, 291 nM, 191 nM and 3.
